Results published in ChEMBL document CHEMBL1126811, “Fluorinated and iodinated dopamine agents: D2 imaging agents for PET and SPECT” (J Med Chem, 1993).

Legend:
[1] = organism: Rattus norvegicus; format: functional, Striatum, Membrane
[2] = molecular target: D(2) dopamine receptor (Rattus norvegicus, UniProt P61169); assay: Inhibition constant against dopamine receptor D2 in rat
In short: (§1)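 Filtered on protamine-pretreated (0.2%) GF/B filters, washed with cold 50 mM Tris-HCl pH 7.4, gamma-counted. Nonspecific binding defined with 10 μM (+)-butaclamol. Scatchard and competition data fitted by iterative nonlinear least squares.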

[3] = organism: Rattus norvegicus; format: functional, Striatum, Membrane; remark: listed apart in the source
[4] = organism: Rattus norvegicus; assay: Inhibition constant on radiolabeled [125I]FIDA2 binding to rat striatal membranes; parameters: species or system Striatum, Membrane
In short: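 Rat striatal membrane homogenate (40–60 μg protein) incubated with 125I-labeled ligand ± competitors in 0.2 mL assay buffer, 15 min at 37 °C with stirring. Filtered on protamine-pretreated (0.2%) GF/B filters, washed with cold 50 mM Tris-HCl pH 7.4, gamma-counted. Nonspecific binding defined with 10 μM (+)-butaclamol. Scatchard and competition data fitted by iterative nonlinear least squares.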

[5] = organism: Rattus norvegicus; assay: Inhibition constant on radiolabeled [125I]FIDA1 binding to rat striatal membranes; parameters: species or system Striatum, Membrane
In short: as §1

Chain of D(2) dopamine receptor (P61169 whole entry): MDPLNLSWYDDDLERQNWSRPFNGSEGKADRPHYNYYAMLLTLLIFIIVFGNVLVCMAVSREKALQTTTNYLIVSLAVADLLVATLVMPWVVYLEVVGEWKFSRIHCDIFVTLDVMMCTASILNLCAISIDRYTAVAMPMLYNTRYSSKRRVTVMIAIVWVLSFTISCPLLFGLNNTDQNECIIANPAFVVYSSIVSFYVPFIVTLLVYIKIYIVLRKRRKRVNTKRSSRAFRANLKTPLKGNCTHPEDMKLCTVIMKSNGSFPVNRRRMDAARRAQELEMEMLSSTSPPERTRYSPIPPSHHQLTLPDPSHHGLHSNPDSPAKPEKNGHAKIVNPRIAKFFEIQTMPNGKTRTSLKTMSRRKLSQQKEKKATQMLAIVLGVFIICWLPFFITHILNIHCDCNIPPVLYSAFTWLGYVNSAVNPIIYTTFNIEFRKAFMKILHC

## CCCN1CCC[C@@H]2Cc3n[nH]cc3C[C@H]21 [QUINPIROLE]
[1]
  Ki: 8000 nM

## CCN1CCC[C@H]1CNC(=O)c1c(OC)ccc(I)c1O [IOLOPRIDE]
[2]
  Ki: 0.43 nM

## CCN1CCC[C@H]1CNC(=O)c1cc(I)cc2c1OCC2
[2]
  Ki: 0.106 nM

## CN1[C@@H]2CC[C@H]1C[C@@H](OC(=O)C(CO)c1ccccc1)C2 (some centres not stated) [ATROPINE]
[1]
  Ki: > 10000 nM
[3]
  Ki: > 10000 nM

## NCCc1c[nH]c2ccc(O)cc12 [SEROTONIN]
[3]
  Ki: > 5000 nM

## CCN1CCC[C@H]1CNC(=O)c1cc(CCCF)cc(OC)c1OC
[2]
  Ki: 0.02 nM

## CCN1CCC[C@H]1CNC(=O)c1c(OC)ccc(S(N)(=O)=O)c1I [IODOSULPIRIDE]
[2]
  Ki: 1.5 nM

## CCN1CCC[C@H]1CNC(=O)c1c(O)c(Cl)cc(Cl)c1OC [RACLOPRIDE]
[4]
  Ki: 5 nM
[5]
  Ki: 2.31 nM

## CCN1CCC[C@H]1CNC(=O)c1c(O)c(I)cc(OC)c1OC [IOXIPRIDE]
[2]
  Ki: 0.019 nM

## C=CCN1CC[C@]23c4c5ccc(O)c4O[C@H]2C(=O)CC[C@@]3(O)[C@H]1C5 [NALOXONE]
[1]
  Ki: > 10000 nM
[3]
  Ki: > 10000 nM

## CCN1CCC[C@H]1CNC(=O)c1cc(I)cc(OC)c1OC [EPIDEPRIDE]
[2]
  Ki: 0.025 nM

## COc1cc(Br)cc(C(=O)NC[C@@H]2CCCN2Cc2ccc(F)cc2)c1OC
[2]
  Ki: 0.147 nM

## CCN1CCC[C@H]1CNC(=O)c1cc(I)ccc1OC [IODOPRIDE]
[2]
  Ki: 3 nM

## CC(C)(C)[C@@]1(O)CCN2C[C@@H]3c4ccccc4CCc4cccc(c43)[C@H]2C1
[1]
  Ki: 0.4 nM
[3]
  Ki: 1.05 nM

## CCc1cc(Cl)c(OC)c(C(=O)NC[C@@H]2CCCN2CC)c1O [ETICLOPRIDE]
[4]
  Ki: 0.06 nM
[5]
  Ki: 0.014 nM

## COC(=O)[C@@H]1[C@H]2C[C@H]3c4[nH]c5ccccc5c4CCN3C[C@@H]2CC[C@@H]1O [YOHIMBINE]
[1]
  Ki: 505 nM

## CCN1CCC[C@@H]1CNC(=O)c1cccc(OC)c1OCCF
[2]
  Ki: 13 nM
